The test system of assay [1] is Escherichia coli. Put plainly: Antibacterial activity against aminoglycoside-susceptible Escherichia coli TG1 after 12 to 18 hrs. It is filed as functional. The method in brief: (§1)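 Broth microdilution. Bacterial suspension adjusted with broth to absorbance 0.08–0.1 at 625 nm, diluted further in broth, and mixed in wells with 2-fold serial dilutions of compound. Plates incubated at 35°C for 12–18 h. MIC is the lowest concentration inhibiting growth; each determination repeated at least three times.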

The subject of assay [2] is Staphylococcus aureus. In words: Antibacterial activity against aminoglycoside-susceptible Staphylococcus aureus ATCC 25923 after 12 to 18 hrs. The format is functional. The method in brief: as §1
Assay [3] relates to Escherichia coli. In words: Antibacterial activity against Escherichia coli TG1 pET28a plasmid encoded for APH(3')-3a after 12 to 18 hrs. It is filed as functional. The method in brief: as §1
Assay [4] relates to Escherichia coli. In words: Antibacterial activity against aminoglycoside-susceptible Escherichia coli ATCC 25922 after 12 to 18 hrs. It is filed as functional. Put shortly:
as §1

For assay [5], the system named is Enterococcus. Put plainly: Activity of Enterococcus APH(3')-3a.
The test system of assay [6] is Escherichia coli. Put plainly: Antibacterial activity against Escherichia coli TG1 pTZ19U-3 plasmid encoded for APH(3')-1 after 12 to 18 hrs. The format is functional. The method in brief: as §1
Assay [7] has as its system Enterococcus. Put plainly: Ratio of kcat to Km of Enterococcus APH(3')-3a.
Assay [8] deals with Escherichia coli. Put plainly: Antibacterial activity against Escherichia coli TG1 pSF815 plasmid encoded for AAC(6')/APH(2') after 12 to 18 hrs. The format is functional. The method in brief: as §1

Values after ≈ are worked out from the molar mass of the structure shown.

Regarding `NCc1cn(C[C@H]2O[C@@H](O[C@@H]3[C@@H](O)[C@H](N)C[C@H](N)[C@H]3O[C@H]3O[C@H](CN)[C@@H](O)[C@H](O)[C@H]3N)[C@H](O)[C@@H]2O[C@H]2O[C@@H](CN)[C@@H](O)[C@H](O)[C@H]2N)nn1`, the MIC in assay [1] stood at 16 µg/mL (≈ 23 µM); in assay [2] it was 1 µg/mL (≈ 1.44 µM); in assay [3], 64 µg/mL (≈ 92.1 µM); in assay [4], 8 µg/mL (≈ 11.5 µM); in assay [6], 1000 µg/mL (≈ 1440 µM); in assay [8], 16 µg/mL (≈ 23 µM). Further, in assay [5], the Km is 111 µM. Further, the maximum rate (Vmax) in assay [5] was 0.68 µmol/min/mg. In assay [5], the kcat was determined as 0.34 s⁻¹. Besides, the kcat/Km in assay [7] is 0.3 ×10⁴ /M/s.

As to `NC[C@@H]1O[C@H](O[C@H]2[C@@H](O)[C@H](O[C@@H]3[C@@H](O)[C@H](N)C[C@H](N)[C@H]3O[C@H]3O[C@H](CN)[C@@H](O)[C@H](O)[C@H]3N)O[C@@H]2CNC(=O)[C@H]2CCCN2)[C@H](N)[C@@H](O)[C@@H]1O`, the MIC in assay [1] is 8 µg/mL (≈ 11.3 µM); in assay [2], 0.5 µg/mL (≈ 0.703 µM); in assay [3] it was 64 µg/mL (≈ 90 µM); in assay [4], 8 µg/mL (≈ 11.3 µM); in assay [6], ≥ 2000 µg/mL; in assay [8] it was 16 µg/mL (≈ 22.5 µM). Also, the Km in assay [5] is 70 µM. Besides, in assay [5], the Vmax stood at 0.72 µmol/min/mg. Also, the kcat in assay [5] was determined as 0.36 s⁻¹. Besides, the kcat/Km in assay [7] was 0.51 ×10⁴ /M/s.

For `C[C@H](N)C(=O)NC[C@H]1O[C@@H](O[C@@H]2[C@@H](O)[C@H](N)C[C@H](N)[C@H]2O[C@H]2O[C@H](CN)[C@@H](O)[C@H](O)[C@H]2N)[C@H](O)[C@@H]1O[C@H]1O[C@@H](CN)[C@@H](O)[C@H](O)[C@H]1N`, the MIC was 8 µg/mL (≈ 11.7 µM) in assay [1]; 0.5 µg/mL (≈ 0.73 µM) in assay [2]; 64 µg/mL (≈ 93.5 µM) in assay [3]; 8 µg/mL (≈ 11.7 µM) in assay [4]; ≥ 2000 µg/mL in assay [6]; 16 µg/mL (≈ 23.4 µM) in assay [8]. Moreover, in assay [5], the Km worked out at 60 µM. The maximum rate (Vmax) in assay [5] was determined as 0.9 µmol/min/mg. The kcat in assay [5] was determined as 0.45 s⁻¹. In assay [7], the kcat/Km turned out to be 0.75 ×10⁴ /M/s.

Consider `NC[C@@H]1O[C@H](O[C@H]2[C@@H](O)[C@H](O[C@@H]3[C@@H](O)[C@H](N)C[C@H](N)[C@H]3O[C@H]3O[C@H](CN)[C@@H](O)[C@H](O)[C@H]3N)O[C@@H]2Cn2cc(CNC(=O)[C@@H]3CCCN3)nn2)[C@H](N)[C@@H](O)[C@@H]1O`, for which the MIC in assay [1] was 16 µg/mL (≈ 20.2 µM); in assay [2] it was 2 µg/mL (≈ 2.53 µM); in assay [3], 64 µg/mL (≈ 80.8 µM); in assay [4], 16 µg/mL (≈ 20.2 µM); in assay [6], ≥ 2000 µg/mL; in assay [8], 16 µg/mL (≈ 20.2 µM). Also, the Km in assay [5] came out at 175 µM. For the same compound, the Vmax in assay [5] was determined as 0.4 µmol/min/mg. Also, in assay [5], the kcat is 0.2 s⁻¹. Moreover, the kcat/Km in assay [7] is 0.14 ×10⁴ /M/s.

With `CCCCCCc1cn(C[C@H]2O[C@@H](O[C@@H]3[C@@H](O)[C@H](N)C[C@H](N)[C@H]3O[C@H]3O[C@H](CN)[C@@H](O)[C@H](O)[C@H]3N)[C@H](O)[C@@H]2O[C@H]2O[C@@H](CN)[C@@H](O)[C@H](O)[C@H]2N)nn1`, the minimal inhibitory concentration (MIC) in assay [1] came out at 8 µg/mL (≈ 10.7 µM); in assay [2] it was 4 µg/mL (≈ 5.33 µM); in assay [3], 32 µg/mL (≈ 42.7 µM); in assay [4], 32 µg/mL (≈ 42.7 µM); in assay [6], 500 µg/mL (≈ 667 µM); in assay [8], 16 µg/mL (≈ 21.3 µM). Besides, the Km in assay [5] is 127 µM. Moreover, the Vmax in assay [5] came to 0.75 µmol/min/mg. In addition, in assay [5], the catalytic constant (kcat) was determined as 0.38 s⁻¹. Besides, the kcat/Km in assay [7] was determined as 0.3 ×10⁴ /M/s.

The compound `NC[C@@H]1O[C@@H](O[C@H]2[C@H](O)[C@@H](O[C@H]3O[C@H](CO)[C@@H](O)[C@H](N)[C@H]3O)[C@H](N)C[C@@H]2N)[C@@H](O)[C@H](O)[C@H]1O` [KANAMYCIN A] gave an MIC in assay [3] of 125 µg/mL (≈ 258 µM). In addition, in assay [5], the Km was 8.2 µM, the maximum rate (Vmax) came to 6.96 µmol/min/mg and the kcat was found to be 3.48 s⁻¹. Besides, in assay [7], the kcat/Km was found to be 42.4 ×10⁴ /M/s.
